The values that follow come from ChEMBL document CHEMBL4373631, “Design, synthesis and evaluation of PD176252 analogues for ameliorating cisplatin-induced nephrotoxicity” (Medchemcomm, 2019).

Each structure is given as a SMILES string. The source made the active and inactive calls. The rule behind the calls is not given here.

Data set [1] relates to HK-2. In words: Antiinflammatory activity in human HK2 cells assessed as suppression of cisplatin-induced MCP-1 mRNA level at 4 uM by SYBR-green based RT-PCR analysis. It counts as functional, cell-based. Put shortly:
(§1)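 Overnight starvation of HK2 cells in DMEM/F12 with 0.5% FBS, then 6 h compound pretreatment before cisplatin 20 μM. Cells harvested after 24 h. Total RNA extracted with an RNeasy kit, and MCP-1, TNF-α or IL-6 mRNA quantified by real-time PCR. Three to four independent experiments.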

For data set [2], the system named is HK-2. In words: Cytotoxicity against human HK2 cells assessed as reduction in cell viability after 24 hrs by MTT assay. It counts as cell-based. The note with it: hk-2, 24 h. The procedure, abridged:
(§2)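 MTT cytotoxicity read-out on HK2 cells. Medium was changed, MTT in PBS added to a final 0.5 mg/mL, and plates incubated 4 h at 37°C. Medium was then removed, formazan dissolved in DMSO, and absorbance read at 492 nm.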
Background: Tetrazolium assays rely on reduction of a dye to a coloured formazan, in cell work by metabolically active cells.

In data set [3] the test system is HK-2. In words: Antiinflammatory activity in human HK2 cells assessed as suppression of cisplatin-induced IL-6 mRNA level at 4 uM by SYBR-green based RT-PCR analysis. Type of data set: functional, cell-based. Put shortly: as §1
Data set [4] concerns HK-2. Nature of the data set: Antiinflammatory activity in human HK2 cells assessed as suppression of cisplatin-induced IL-6 […] level at 4 uM by ELISA. Type of data set: functional, cell-based. Put shortly: (§3)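 HK2 cells starved overnight in DMEM/F12 with 0.5% FBS, pretreated with compound 6 h, then cisplatin 20 μM added. After 24 h, cytokine protein in the culture medium was measured with human TNF-α, IL-6 or MCP-1 ELISA kits per manufacturer's instructions. Three to four independent experiments.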

The subject of data set [5] is HK-2. In words: Antiinflammatory activity in human HK2 cells assessed as suppression of cisplatin-induced TNF-alpha mRNA level at 4 uM by SYBR-green based RT-PCR analysis. Type of data set: functional, cell-based. Put shortly: as §1
The subject of data set [6] is HK-2. Nature of the data set: Antiinflammatory activity in human HK2 cells assessed as suppression of cisplatin-induced MCP-1 […] level at 4 uM by ELISA. It counts as functional, cell-based. Put shortly:
as §3
A general note: An ELISA detects its analyte on a solid surface through an enzyme-linked reagent.

The subject of data set [7] is HK-2. In words: Antiinflammatory activity in human HK2 cells assessed as suppression of cisplatin-induced TNF-alpha […] level at 4 uM by ELISA. It counts as functional, cell-based. Put shortly:
as §3

For data set [8], the target named is Transcription factor p65 (Homo sapiens) (UniProt Q04206). In words: Inhibition of cisplatin-induced NF-kappaB p65 phosphorylation in human HK2 cells at 4 uM by Western blot analysis. Type of data set: cell-based. The procedure, abridged: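 HK2 cells starved overnight in DMEM/F12 with 0.5% FBS, pretreated 6 h with compound, then given cisplatin 20 μM for 24 h. Lysates made in ice-cold RIPA buffer and protein measured by BCA. Run on 10% SDS-PAGE, transferred to nitrocellulose, primary antibodies 18 h at 4°C, IRDye 800 secondary 1.5 h at room temperature.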
(In general: In western blotting, separated proteins are transferred to a membrane and probed.)

Data set [9] deals with HK-2. Nature of the data set: Protection against cisplatin-induced cell death in human HK2 cells assessed as increase in survival rate preincubated for 6 hrs followed by cisplatin addition measured after 24 hrs by MTT assay. It counts as functional, cell-based.
The subject of data set [10] is HK-2. In words: Cytotoxicity against human HK2 cells assessed as reduction in cell viability at 1 to 256 uM after 24 hrs by MTT assay. Type of data set: cell-based. As to conditions: hk-2, 24 h. The procedure, abridged:
as §2

In data set [11] the test system is HK-2. Nature of the data set: Protection against cisplatin-induced cell death in human HK2 cells assessed as increase in survival rate at 4 uM preincubated for 6 hrs followed by cisplatin addition measured after 24 hrs by MTT assay relative to control. Type of data set: functional. The note with it: read-out: Survival. The procedure, abridged:
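HK2 cells starved overnight in DMEM/F12 with 0.5% FBS, pretreated with compound for 6 h, then exposed to cisplatin (20 μM) for 24 h. Compounds from 5 mM DMSO stocks. Viability by MTT: 0.5 mg/mL final, 4 h at 37°C, formazan dissolved in DMSO, absorbance at 492 nm. Three to four independent experiments.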

Transcription factor p65 (Homo sapiens), sequence (Q04206 whole entry): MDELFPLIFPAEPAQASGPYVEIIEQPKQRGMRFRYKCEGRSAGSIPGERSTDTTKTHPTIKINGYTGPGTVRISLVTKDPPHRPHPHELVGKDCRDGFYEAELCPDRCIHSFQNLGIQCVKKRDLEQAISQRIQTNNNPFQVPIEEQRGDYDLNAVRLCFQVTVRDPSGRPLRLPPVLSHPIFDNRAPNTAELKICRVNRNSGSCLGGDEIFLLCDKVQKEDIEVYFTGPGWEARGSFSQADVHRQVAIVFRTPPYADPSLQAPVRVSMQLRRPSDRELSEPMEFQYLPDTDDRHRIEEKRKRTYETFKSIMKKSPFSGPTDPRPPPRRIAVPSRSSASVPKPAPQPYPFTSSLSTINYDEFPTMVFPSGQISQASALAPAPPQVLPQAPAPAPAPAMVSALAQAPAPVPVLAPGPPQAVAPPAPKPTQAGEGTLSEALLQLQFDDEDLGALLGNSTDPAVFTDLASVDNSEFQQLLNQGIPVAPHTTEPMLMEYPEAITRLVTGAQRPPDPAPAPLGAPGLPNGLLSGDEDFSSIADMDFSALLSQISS

For `COc1ccc(C2(CNC(=O)[C@](C)(Cc3c[nH]c4ccccc34)NC(=O)Nc3ccc([N+](=O)[O-])cc3)CCCCC2)nc1`, the outcome in the data set on HK-2 [1], in the data set with HK-2 [3], in the data set with HK-2 [4], in the data set with HK-2 [5], with HK-2 [6] and with HK-2 [7] was Active. The Activity result in the data set on HK-2 [2] is reported as “Toxic”. In [8], the inhibition result is “Active”.
As for `Cc1ccc(CC(=O)N[C@@H](Cc2ccccc2)C(=O)NCCn2ccnc2)cc1`, the result with HK-2 [1], with HK-2 [3], in the data set with HK-2 [4], with HK-2 [5], with HK-2 [6] and in the data set on HK-2 [7] was Active. In addition, the Activity result in the data set on HK-2 [9] was “Dose-dependent effect”; in the data set on HK-2 [10], “Non-Toxic”. Further, in the data set on HK-2 [11], the viability at 4 µM was above 40%. The inhibition result in data set [8] was “Active”.
In the case of `O=C(Cc1ccc(F)cc1)N[C@@H](Cc1ccc(O)cc1)C(=O)NCCN1CCOCC1`, the outcome in the data set with HK-2 [1], in the data set with HK-2 [3] and in the data set on HK-2 [5] was Active. For the same compound, the results for the Activity result in the data set with HK-2 [9] and with HK-2 [10] were “Dose-dependent effect” and “Non-Toxic”, respectively. Moreover, the viability at 4 µM in the data set on HK-2 [11] was above 30%.
